Laboratory results as given in ChEMBL document CHEMBL1909609, “Synthesis of purine modified 2'-C-methyl nucleosides as potential anti-HCV agents” (Bioorg Med Chem Lett, 2011).
Activity calls are given as the source filed them. The rule behind the calls is not given here.

Tests used:
[1] = Cytotoxicity against african green monkey Vero after 5 days; type: cell-based; details: chlorocebus sabaeus, Vero cells
[2] = Cytotoxicity against human PBMC after 5 days; type: cell-based
[3] = (§1) Cytotoxicity against human CEM after 5 days; type: cell-based, CCRF-CEM; details: CEM cells (CCRF-CEM)
Huh-7 = assay: Cytotoxicity against human HuH7 cells assessed as rRNA level at 10 uM; type: cell-based; details: huh-7, 10 µM
How it was run: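 Huh7 cells carrying a subgenomic HCV replicon were given compound at 10 μM. Cytotoxicity was measured alongside anti-HCV activity by extracting and amplifying ribosomal RNA together with HCV RNA.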

Hepatitis C virus [4] = assay: Antiviral activity against HCV infected in human HuH7 cells assessed as inhibition of viral replication at 10 uM by RT-PCR analysis; type: functional, Hepacivirus hominis; details: Huh-7
How it was run: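 Huh7 cells carrying a subgenomic HCV replicon, with compounds tested at 10 μM. HCV RNA and ribosomal RNA were extracted and amplified together, so cytotoxicity was read at the same time as replicon inhibition.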

[5] = tested on: Human immunodeficiency virus 1; assay: Antiviral activity against HIV1 LAI infected in human peripheral blood mononuclear cells assessed as inhibition of viral replication after 5 days by quantitative RT-PCR analysis; type: functional, organism-based; details: Human immunodeficiency virus 1, LAI, 120 h
How it was run: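 Primary human PBM cells were infected with HIV-1 LAI, and AZT was run as the positive standard.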

[6] = molecular target: T1, Adenosine deaminase (Homo sapiens) (UniProt P00813); assay: Activity at adenosine deaminase assessed as nitrogen to oxygen transformation
T1 sequence (whole entry): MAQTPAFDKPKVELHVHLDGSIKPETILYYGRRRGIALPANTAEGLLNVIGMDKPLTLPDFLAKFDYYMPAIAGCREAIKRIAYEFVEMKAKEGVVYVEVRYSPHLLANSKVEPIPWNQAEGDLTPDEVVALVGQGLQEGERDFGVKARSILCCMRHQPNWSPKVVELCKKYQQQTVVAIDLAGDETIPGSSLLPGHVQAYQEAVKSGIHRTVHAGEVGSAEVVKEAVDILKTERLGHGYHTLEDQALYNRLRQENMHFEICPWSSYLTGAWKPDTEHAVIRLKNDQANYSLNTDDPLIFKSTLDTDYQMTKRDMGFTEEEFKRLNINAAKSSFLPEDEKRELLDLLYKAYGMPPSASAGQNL

[7] = molecular target: T1, Adenosine deaminase (Homo sapiens); assay: Activity at adenosine deaminase
How it was run: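 ADA inhibition assay: 140 μM adenosine (final) with 0.01 units adenosine deaminase in 50 mM potassium phosphate, pH 7.4; compounds at 10 μM. Absorbance at 265 nm followed over four minutes. Inhibition judged from the change in slope relative to no-compound control, with a slope nearing zero indicating inhibition.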

CCRF-CEM = assay: as §1; type: cell-based; details: ccrf-cem, 120 h
Hepatitis C virus [8] = assay: Antiviral activity against HCV infected in human HuH7 cells assessed as inhibition of viral replication by RT-PCR analysis; type: functional, organism-based, Hepacivirus hominis; details: Huh-7
How it was run: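 Subgenomic HCV replicon system in Huh7 cells. HCV RNA and ribosomal RNA were both extracted and amplified, with the rRNA signal giving cytotoxicity at the same time as antiviral activity.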

[9] = Chemical stability of the compound in phosphate buffer at pH 7.4 assessed as formation of complex mixture product after 3 days; type: physicochemical; details: pH 7.4, 72 h

C[C@@]1(O)[C@H](O)[C@@H](CO)O[C@H]1n1cnc2c(N)nc(N=[N+]=[N-])nc21
CC50 at 120 h [1]: > 100 µM
CC50 at 120 h [2]: > 100 µM
CC50 at 120 h [3]: > 100 µM
Activity (Huh-7): 0%
inhibition at 10 µM (Hepatitis C virus [4]): 5.2%
EC50 [5]: > 100 µM
EC90 [5]: > 100 µM

C[C@@]1(O)[C@H](O)[C@@H](CO)O[C@H]1n1cnc2c(=O)[nH]nc(N)c21
CC50 at 120 h [1]: > 100 µM
CC50 at 120 h [2]: > 100 µM
CC50 at 120 h [3]: > 100 µM
Activity (Huh-7): 0%
inhibition at 10 µM (Hepatitis C virus [4]): 0%
EC50 [5]: > 100 µM
EC90 [5]: > 100 µM

C[C@@]1(O)[C@H](O)[C@@H](CO)O[C@H]1n1cnc2c(=N)n(N)[nH]c(=O)c21
CC50 at 120 h [1]: > 100 µM
CC50 at 120 h [2]: > 100 µM
CC50 at 120 h [3]: > 100 µM
Activity (Huh-7): 0%
inhibition at 10 µM (Hepatitis C virus [4]): 0%
EC50 [5]: > 100 µM
EC90 [5]: > 100 µM

CCOP(=O)(OCC)c1nc(N)nc2c1ncn2[C@@H]1O[C@H](CO)[C@@H](O)[C@@]1(C)O
Activity [6]: inactive
CC50 at 120 h [1]: > 100 µM
CC50 at 120 h [2]: > 100 µM
CC50 at 120 h [3]: > 100 µM
Activity (Huh-7): 15%
inhibition at 10 µM (Hepatitis C virus [4]): 19%
EC50 [5]: > 100 µM
EC90 [5]: > 100 µM

C[C@@]1(O)[C@H](O)[C@@H](CO)O[C@H]1n1cnc2c(N)nc(-n3ccnn3)nc21
Activity [6]: inactive
Activity [7]: Active
CC50 at 120 h [1]: > 100 µM
CC50 at 120 h [2]: > 100 µM
CC50 at 120 h [3]: > 100 µM
Activity (Huh-7): 0%
inhibition at 10 µM (Hepatitis C virus [4]): 0%
EC50 [5]: > 100 µM
EC90 [5]: > 100 µM

CCOC(=O)[C@H](C)NP(=O)(OC[C@H]1O[C@@H](n2cnc3c(C)nc(N)nc32)[C@](C)(O)[C@@H]1O)Oc1ccccc1 (some centres undefined)
CC50 at 120 h [1]: > 100 µM
CC50 at 120 h [2]: > 100 µM
CC50 at 120 h [3]: > 100 µM
Activity (Huh-7): 0%
inhibition at 10 µM (Hepatitis C virus [4]): 0%
EC50 [5]: 68 µM
EC90 [5]: > 100 µM

C[C@@]1(O)[C@H](O)[C@@H](CO)O[C@H]1n1cnc2c(N)nc(-n3cc([Si](C)(C)C)nn3)nc21
CC50 at 120 h [1]: > 100 µM
CC50 at 120 h [2]: > 100 µM
CC50 at 120 h [3]: > 100 µM
Activity (Huh-7): 0%
inhibition at 10 µM (Hepatitis C virus [4]): 0%
EC50 [5]: > 100 µM
EC90 [5]: > 100 µM

Cc1nc2c3ncn([C@@H]4O[C@H](CO)[C@@H](O)[C@@]4(C)O)c3nc(N)n2n1
CC50 at 120 h [1]: > 100 µM
CC50 at 120 h [2]: > 100 µM
CC50 at 120 h [3]: > 100 µM
Activity (Huh-7): 0%
inhibition at 10 µM (Hepatitis C virus [4]): 0%
EC50 [5]: > 100 µM
EC90 [5]: > 100 µM

C[C@@]1(O)[C@H](O)[C@@H](CO)O[C@H]1n1cnc(C(=O)NN)c1/C(N)=N/N
CC50 at 120 h [1]: > 100 µM
CC50 at 120 h [2]: > 100 µM
CC50 at 120 h [3]: > 100 µM
Activity (Huh-7): 9%
inhibition at 10 µM (Hepatitis C virus [4]): 0%
EC50 [5]: > 100 µM
EC90 [5]: > 100 µM

C[C@@]1(O)[C@H](O)[C@@H](CO)O[C@H]1n1cnc2c(N)n[nH]c(=O)c21
Activity [6]: inactive
CC50 at 120 h [1]: > 100 µM
CC50 at 120 h [2]: > 100 µM
CC50 at 120 h [3]: > 100 µM
Activity (Huh-7): 0%
inhibition at 10 µM (Hepatitis C virus [4]): 0%
EC50 [5]: > 100 µM
EC90 [5]: > 100 µM

CCOP(=O)(O)c1nc(N)nc2c1ncn2[C@@H]1O[C@H](CO)[C@@H](O)[C@@]1(C)O
Activity [6]: inactive
CC50 at 120 h [1]: > 100 µM
CC50 at 120 h [2]: > 100 µM
CC50 at 120 h [3]: > 100 µM
Activity (Huh-7): 15%
inhibition at 10 µM (Hepatitis C virus [4]): 19%
EC50 [5]: > 100 µM
EC90 [5]: > 100 µM

C[C@@]1(OC(=O)c2ccccc2)[C@H](OC(=O)c2ccccc2)[C@@H](COC(=O)c2ccccc2)O[C@H]1n1cnc2c(Cl)nc(NO)nc21
CC50 at 120 h [1]: > 100 µM
CC50 at 120 h [2]: 43 µM
CC50 (CCRF-CEM): 7.3 µM
Activity (Huh-7): 100%
inhibition at 10 µM (Hepatitis C virus [4]): 100%
EC50 [5]: 17 µM
EC90 [5]: 65 µM

CCOC(=O)[C@H](C)NP(=O)(OC[C@H]1O[C@@H](n2cnc3c(N)nc(NN)nc32)[C@](C)(O)[C@@H]1O)Oc1ccccc1 (some centres undefined)
EC50 (Hepatitis C virus [8]): 0.9 µM

C[C@@]1(O)[C@H](O)[C@@H](CO)O[C@H]1n1cnc2c1nc(N)n1nc(-c3ccco3)nc21
CC50 at 120 h [1]: > 100 µM
CC50 at 120 h [2]: > 100 µM
CC50 at 120 h [3]: > 100 µM
Activity (Huh-7): 0%
inhibition at 10 µM (Hepatitis C virus [4]): 0%
EC50 [5]: > 100 µM
EC90 [5]: > 100 µM

COc1nc(Cl)nc2c1ncn2[C@@H]1O[C@H](CO)[C@@H](O)[C@@]1(C)O
CC50 at 120 h [1]: > 100 µM
CC50 at 120 h [2]: > 100 µM
CC50 at 120 h [3]: > 100 µM
Activity (Huh-7): 9.8%
inhibition at 10 µM (Hepatitis C virus [4]): 14%
EC50 [5]: > 100 µM
EC90 [5]: > 100 µM

C[C@@]1(O)[C@H](O)[C@@H](CO)O[C@H]1n1cnc2c(N)nc(NN)nc21
CC50 at 120 h [1]: > 100 µM
CC50 at 120 h [2]: > 100 µM
CC50 at 120 h [3]: > 100 µM
Activity (Huh-7): 7%
inhibition at 10 µM (Hepatitis C virus [4]): 85%
Stability [9]: Unstable
EC50 [5]: > 100 µM
EC90 [5]: > 100 µM
EC50 (Hepatitis C virus [8]): 6 µM

Cc1nc(N)nc2c1ncn2[C@@H]1O[C@H](CO)[C@@H](O)[C@@]1(C)O
CC50 at 120 h [1]: > 100 µM
CC50 at 120 h [2]: > 100 µM
CC50 at 120 h [3]: 13 µM
Activity (Huh-7): 0%
inhibition at 10 µM (Hepatitis C virus [4]): 0%
EC50 [5]: 70 µM
EC90 [5]: > 100 µM

C[C@@]1(OC(=O)c2ccccc2)[C@H](OC(=O)c2ccccc2)[C@@H](COC(=O)c2ccccc2)O[C@H]1n1cnc2c(N)nc(NO)nc21
CC50 at 120 h [1]: 42 µM
CC50 at 120 h [2]: > 100 µM
CC50 at 120 h [3]: 27 µM
Activity (Huh-7): 76%
inhibition at 10 µM (Hepatitis C virus [4]): 66%
EC50 [5]: 8.7 µM
EC90 [5]: 42 µM

C[C@@]1(O)[C@H](O)[C@@H](CO)O[C@H]1n1cnc2c(N)nc(Cl)nc21
CC50 at 120 h [1]: > 100 µM
CC50 at 120 h [2]: > 100 µM
CC50 at 120 h [3]: > 100 µM
Activity (Huh-7): 5.8%
inhibition at 10 µM (Hepatitis C virus [4]): 0%
EC50 [5]: > 100 µM
EC90 [5]: > 100 µM
